The term IC50 denotes the point on the concentration scale where inhibition reaches its midpoint. Low values mean inhibition by little substance, high ones a need for much substance.

Each structure is given as a SMILES string. A value given as a limit tells only on which side of the number the result lay.

Experimental findings from ChEMBL document CHEMBL4052657, “Design, synthesis and biological evaluation of sulfonamide-substituted diphenylpyrimidine derivatives (Sul-DPPYs) as potent focal adhesion kinase (FAK) inhibitors with antitumor activity” (Bioorg Med Chem, 2017) are described below.

The subject of experiment [1] is ASPC1. The experiment can be described thus: Antiproliferative activity against human AsPC1 cells after 72 hrs by CCK8 assay. The following applies: ASPC1, 72 h. Background: Tetrazolium assays rely on reduction of a dye to a coloured formazan, in cell work by metabolically active cells.
In experiment [2] the test system is NCI-H1975. The experiment can be described thus: Antiproliferative activity against gefitinib-resistant human NCI-H1975 cells harboring FAK after 72 hrs by CCK8 assay. The following applies: NCI-H1975, 72 h. It counts as functional, cell-based. In a few lines:
(§1)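 Cells in RPMI-1640 with 10% FBS and 1% penicillin-streptomycin, 37 °C, 5% CO2. Seeded at 3,000 to 5,000 cells/well and grown one day, then exposed to compound for 72 h at 1.25 to 40 µmol/L, five replicates per concentration. CCK-8 read-out is absorbance at 450 nm. Dose-response curves used five concentrations. IC50 is the mean of at least three separate experiments.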

Experiment [3] has as its system PANC-1. The experiment can be described thus: Antiproliferative activity against human PANC1 cells after 72 hrs by CCK8 assay. The following applies: PANC-1, 72 h.
Experiment [4] has as its system BXPC-3. Kind of experiment: Antiproliferative activity against human BxPC3 cells after 72 hrs by CCK8 assay. The following applies: BXPC-3, 72 h.
The subject of experiment [5] is Ramos. The experiment can be described thus: Antiproliferative activity against human Ramos cells after 72 hrs by CCK8 assay. In kind it is functional, cell-based. The gist of the method: as §1
Experiment [6] relates to L02. Kind of experiment: Antiproliferative activity against human LO2 cells after 72 hrs by CCK8 assay. The following applies: L02, 72 h.

Consider `CNC(=O)c1ccccc1Nc1nc(Nc2ccc(NS(=O)(=O)c3ccc(C)cc3)c(C)c2)ncc1Cl`, for which the IC50 in experiment [1] was determined as 2.32 µM; in experiment [2], 9.56 µM; in experiment [3], 2.99 µM; in experiment [4], 23.1 µM; in experiment [5], 20.3 µM; in experiment [6], 27.5 µM.

In the case of `CNC(=O)c1ccccc1Nc1nc(Nc2ccc(Oc3ccc(NS(=O)(=O)C(F)(F)F)cc3)cc2)ncc1Cl`, the IC50 was 2.39 µM in experiment [1]; 4.1 µM in experiment [2]; 1.75 µM in experiment [3]; 5.86 µM in experiment [4]; 14.4 µM in experiment [5]; 3.37 µM in experiment [6].

For `CNC(=O)c1ccccc1Nc1nc(Nc2ccc(NS(=O)(=O)c3ccc(C)cc3)cc2)ncc1Cl`, the IC50 was determined as 1.55 µM in experiment [1]; 7.07 µM in experiment [2]; 2.76 µM in experiment [3]; 19.4 µM in experiment [4]; 6.17 µM in experiment [5]; 28.7 µM in experiment [6].

Take `CNC(=O)c1ccccc1Nc1nc(Nc2ccc(NS(=O)(=O)c3ccc(F)cc3)c(OC)c2)ncc1Cl`: the IC50 was found to be 6.69 µM in experiment [1]; 12.9 µM in experiment [2]; 5.7 µM in experiment [3]; 31.6 µM in experiment [4]; 24.6 µM in experiment [5]; 19.7 µM in experiment [6].

As for `Nc1ccn([C@@H]2O[C@H](CO)[C@@H](O)C2(F)F)c(=O)n1` [GEMCITABINE], the IC50 in experiment [1] was 26.8 µM; in experiment [2], greater than 10 µM; in experiment [3], 30.4 µM; in experiment [4], 20.2 µM; in experiment [5], greater than 10 µM; in experiment [6] it was greater than 20 µM.
